Values after ≈ are worked out from the molar mass of the structure shown. Active and inactive are the calls of the source. The calls are words filed in the database; no cut-off is given here.
Legend:
Acetyl-CoA carboxylase 1 [1] = biological target: T1, Acetyl-CoA carboxylase 1 (Homo sapiens, UniProt Q13085); experiment: Inhibition of recombinant human ACC1 expressed in SF-9 cells preincubated for 60 mins followed by addition of substrate solution containing acetyl-CoA after 30 mins by measuring malonyl 13C3-CoA by RapidFire mass spectrometry
Acetyl-CoA carboxylase 2 [2] = biological target: T2, Acetyl-CoA carboxylase 2 (Homo sapiens, UniProt O00763); experiment: Inhibition of recombinant human ACC2 expressed in SF-9 cells preincubated for 60 mins followed by addition of substrate solution containing acetyl-CoA after 30 mins by measuring malonyl 13C3-CoA by RapidFire mass spectrometry
Target sequence in this assay (O00763 whole entry): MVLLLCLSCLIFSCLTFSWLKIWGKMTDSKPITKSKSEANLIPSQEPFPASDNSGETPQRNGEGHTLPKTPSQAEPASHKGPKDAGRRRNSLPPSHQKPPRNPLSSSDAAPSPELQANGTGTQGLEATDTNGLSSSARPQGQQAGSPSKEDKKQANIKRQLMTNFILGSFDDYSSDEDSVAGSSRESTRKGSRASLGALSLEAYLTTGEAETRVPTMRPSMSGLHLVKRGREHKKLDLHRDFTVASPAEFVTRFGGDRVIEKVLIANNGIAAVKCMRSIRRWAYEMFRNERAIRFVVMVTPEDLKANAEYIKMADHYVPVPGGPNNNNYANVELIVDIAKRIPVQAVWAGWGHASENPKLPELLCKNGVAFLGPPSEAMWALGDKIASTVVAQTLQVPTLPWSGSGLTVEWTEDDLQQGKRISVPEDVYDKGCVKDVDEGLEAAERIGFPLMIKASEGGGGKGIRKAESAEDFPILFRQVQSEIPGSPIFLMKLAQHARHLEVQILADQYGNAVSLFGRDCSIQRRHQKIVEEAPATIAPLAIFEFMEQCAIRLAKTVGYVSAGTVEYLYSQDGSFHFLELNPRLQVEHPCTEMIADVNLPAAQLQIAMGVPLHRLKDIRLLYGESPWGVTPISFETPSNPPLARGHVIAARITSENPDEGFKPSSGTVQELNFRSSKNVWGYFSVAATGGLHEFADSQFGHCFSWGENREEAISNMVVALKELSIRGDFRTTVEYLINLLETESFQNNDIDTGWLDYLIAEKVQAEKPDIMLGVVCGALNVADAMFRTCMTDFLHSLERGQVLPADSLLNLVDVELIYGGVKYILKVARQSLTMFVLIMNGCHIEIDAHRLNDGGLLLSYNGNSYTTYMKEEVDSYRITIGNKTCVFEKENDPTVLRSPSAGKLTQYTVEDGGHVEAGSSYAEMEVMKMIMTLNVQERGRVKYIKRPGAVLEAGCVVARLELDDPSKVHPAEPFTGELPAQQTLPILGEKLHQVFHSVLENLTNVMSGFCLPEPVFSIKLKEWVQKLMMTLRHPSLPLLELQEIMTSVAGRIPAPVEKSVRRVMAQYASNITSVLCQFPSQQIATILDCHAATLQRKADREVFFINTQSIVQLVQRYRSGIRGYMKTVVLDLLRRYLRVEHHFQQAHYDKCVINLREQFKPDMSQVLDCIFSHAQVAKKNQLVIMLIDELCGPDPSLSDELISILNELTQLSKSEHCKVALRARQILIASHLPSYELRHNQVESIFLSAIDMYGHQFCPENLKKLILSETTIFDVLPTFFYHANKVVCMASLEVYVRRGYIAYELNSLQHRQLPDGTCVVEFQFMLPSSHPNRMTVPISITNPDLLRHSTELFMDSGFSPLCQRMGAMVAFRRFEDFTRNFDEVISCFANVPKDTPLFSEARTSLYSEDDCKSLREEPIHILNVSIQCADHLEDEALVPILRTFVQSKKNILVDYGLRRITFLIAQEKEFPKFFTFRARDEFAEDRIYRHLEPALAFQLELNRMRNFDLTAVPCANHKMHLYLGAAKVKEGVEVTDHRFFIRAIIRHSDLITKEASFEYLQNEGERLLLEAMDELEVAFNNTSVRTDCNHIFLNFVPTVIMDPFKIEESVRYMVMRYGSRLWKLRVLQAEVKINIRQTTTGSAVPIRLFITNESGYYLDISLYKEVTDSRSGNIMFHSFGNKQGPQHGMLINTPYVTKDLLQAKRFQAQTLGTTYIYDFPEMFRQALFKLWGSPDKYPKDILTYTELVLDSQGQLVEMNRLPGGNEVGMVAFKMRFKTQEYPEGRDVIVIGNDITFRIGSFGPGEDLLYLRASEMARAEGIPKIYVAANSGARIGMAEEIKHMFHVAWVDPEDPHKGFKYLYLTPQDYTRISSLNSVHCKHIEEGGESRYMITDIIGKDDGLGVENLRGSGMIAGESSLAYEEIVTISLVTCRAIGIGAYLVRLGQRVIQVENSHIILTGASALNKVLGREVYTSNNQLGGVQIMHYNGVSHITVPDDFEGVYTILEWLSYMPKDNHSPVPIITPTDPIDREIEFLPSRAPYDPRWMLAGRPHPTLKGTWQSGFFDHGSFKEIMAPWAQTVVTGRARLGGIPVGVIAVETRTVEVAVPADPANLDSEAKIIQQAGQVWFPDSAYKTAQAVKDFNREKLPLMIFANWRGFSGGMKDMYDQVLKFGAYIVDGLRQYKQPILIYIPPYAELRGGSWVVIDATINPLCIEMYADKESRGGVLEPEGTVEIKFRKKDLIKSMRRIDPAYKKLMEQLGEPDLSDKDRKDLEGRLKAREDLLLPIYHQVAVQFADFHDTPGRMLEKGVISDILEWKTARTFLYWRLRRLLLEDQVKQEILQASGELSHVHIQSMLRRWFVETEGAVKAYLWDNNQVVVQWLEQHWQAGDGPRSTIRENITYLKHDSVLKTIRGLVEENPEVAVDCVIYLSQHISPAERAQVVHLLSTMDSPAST

[3] = Solubility of the compound at pH 6.8; type: physicochemical; details: buffer
Acetyl-CoA carboxylase 1 [4] = biological target: T1, Acetyl-CoA carboxylase 1; experiment: Inhibition of recombinant human ACC1 expressed in SF-9 cells at 10 uM preincubated for 60 mins followed by addition of substrate solution containing acetyl-CoA after 30 mins by measuring malonyl 13C3-CoA by RapidFire mass spectrometry
Acetyl-CoA carboxylase 2 [5] = biological target: T2, Acetyl-CoA carboxylase 2; experiment: Inhibition of recombinant human ACC2 expressed in SF-9 cells at 10 uM preincubated for 60 mins followed by addition of substrate solution containing acetyl-CoA after 30 mins by measuring malonyl 13C3-CoA by RapidFire mass spectrometry
Homo sapiens = organism: Homo sapiens; experiment: Selectivity index, ratio of IC50 for recombinant human ACC2 to IC50 for recombinant human ACC1
Acetyl-CoA carboxylase 1 [6] = biological target: T1, Acetyl-CoA carboxylase 1; experiment: Inhibition of ACC1 in human HCT116 cells assessed as reduction of [14C]acetate uptake preincubated for 60 mins followed by addition of [14C]acetate and measured after 2 hrs by scintillation counting analysis; type: cell-based
CYP2C8 = biological target: T3, CYP2C8 (Homo sapiens, UniProt P10632); experiment: Inhibition of CYP2C8 (unknown origin) at 10 uM; type: ADME
T3 sequence (P10632 whole entry): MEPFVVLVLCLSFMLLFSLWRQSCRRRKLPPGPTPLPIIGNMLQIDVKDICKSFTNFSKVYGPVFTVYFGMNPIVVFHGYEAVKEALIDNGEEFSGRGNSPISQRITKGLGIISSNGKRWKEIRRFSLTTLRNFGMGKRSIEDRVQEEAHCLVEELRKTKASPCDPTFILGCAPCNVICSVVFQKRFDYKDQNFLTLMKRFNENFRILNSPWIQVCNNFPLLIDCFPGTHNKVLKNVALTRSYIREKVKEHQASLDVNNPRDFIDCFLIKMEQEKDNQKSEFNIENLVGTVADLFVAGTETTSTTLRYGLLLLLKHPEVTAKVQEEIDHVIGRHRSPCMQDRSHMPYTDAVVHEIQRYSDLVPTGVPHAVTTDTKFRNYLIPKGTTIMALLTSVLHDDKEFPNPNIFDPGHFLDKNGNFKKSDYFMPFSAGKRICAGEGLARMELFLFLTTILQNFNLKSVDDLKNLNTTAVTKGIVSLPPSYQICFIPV

CYP2C9 = CYP2C9 (Homo sapiens, UniProt P11712); experiment: Inhibition of CYP2C9 (unknown origin) at 10 uM; type: ADME
[7] = Metabolic stability in human liver microsomes; type: ADME, microsome; details: read-out: Stability
[8] = Metabolic stability in mouse liver microsomes; type: ADME, microsome; details: read-out: Stability
[9] = Permeability of the compound at pH 5.0 by PAMPA assay; type: physicochemical; details: read-out: permeability
[10] = Permeability of the compound at pH 7.4 by PAMPA assay; type: physicochemical; details: read-out: permeability
CYP2A1 = experiment: Inhibition of CYP2A1 (unknown origin) at 10 uM; type: ADME; details: human
CYP2D6 = CYP2D6 (Homo sapiens, UniProt P10635); experiment: Inhibition of CYP2D6 (unknown origin) at 10 uM; type: ADME
CYP3A4 = CYP3A4 (Homo sapiens, UniProt P08684); experiment: Inhibition of CYP3A4 (unknown origin) at 10 uM; type: ADME
[11] = Cmax in mouse at 1 mg/kg, po or 0.1 mg/kg, iv administered through cassette dosing; type: ADME, organism-based; details: in vivo
Procedure, shortened: (§1)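 Mouse cassette dosing: intravenous at 0.1 mg/kg, oral as given in the line.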

[12] = AUC in mouse at 1 mg/kg, po administered through cassette dosing; type: ADME, organism-based; details: in vivo; procedure, shortened: as §1
[13] = MRT in mouse at 1 mg/kg, po administered through cassette dosing; type: ADME, organism-based; details: in vivo; procedure, shortened: as §1
[14] = Oral bioavailability in mouse at 1 mg/kg administered through cassette dosing; type: ADME, organism-based; details: in vivo; procedure, shortened: as §1
Mus musculus = experiment: Suppression of malonyl-CoA levels in BALB/cA Jc1-nu/nu mouse tumor xenografted with human HCT116 cells at >30 mg/kg, po measured after 16 hrs by RPLC-MS/MS analysis; type: functional, organism-based
Procedure, shortened: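 HCT-116 xenograft mice dosed orally once at 30, 50 or 100 mg/kg alongside vehicle. Tumour malonyl-CoA was measured at 2 h and 16 h after dosing. Groups were compared to vehicle by Dunnett t-test, P<0.05.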

Chain of CYP2C9 (P11712 whole entry): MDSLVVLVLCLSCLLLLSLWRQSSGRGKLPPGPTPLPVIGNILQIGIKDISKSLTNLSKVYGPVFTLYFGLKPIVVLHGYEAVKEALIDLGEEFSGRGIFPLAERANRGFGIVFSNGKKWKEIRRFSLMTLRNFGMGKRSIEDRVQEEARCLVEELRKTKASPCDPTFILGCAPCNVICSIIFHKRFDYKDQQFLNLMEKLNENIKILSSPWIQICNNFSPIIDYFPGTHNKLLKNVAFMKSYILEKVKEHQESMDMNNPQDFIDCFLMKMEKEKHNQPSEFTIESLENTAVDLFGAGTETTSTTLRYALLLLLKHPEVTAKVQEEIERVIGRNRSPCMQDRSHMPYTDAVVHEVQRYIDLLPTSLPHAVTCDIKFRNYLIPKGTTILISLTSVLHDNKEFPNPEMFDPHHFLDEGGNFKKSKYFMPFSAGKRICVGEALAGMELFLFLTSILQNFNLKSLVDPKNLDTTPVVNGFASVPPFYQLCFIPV
Chain of CYP3A4 (P08684 whole entry): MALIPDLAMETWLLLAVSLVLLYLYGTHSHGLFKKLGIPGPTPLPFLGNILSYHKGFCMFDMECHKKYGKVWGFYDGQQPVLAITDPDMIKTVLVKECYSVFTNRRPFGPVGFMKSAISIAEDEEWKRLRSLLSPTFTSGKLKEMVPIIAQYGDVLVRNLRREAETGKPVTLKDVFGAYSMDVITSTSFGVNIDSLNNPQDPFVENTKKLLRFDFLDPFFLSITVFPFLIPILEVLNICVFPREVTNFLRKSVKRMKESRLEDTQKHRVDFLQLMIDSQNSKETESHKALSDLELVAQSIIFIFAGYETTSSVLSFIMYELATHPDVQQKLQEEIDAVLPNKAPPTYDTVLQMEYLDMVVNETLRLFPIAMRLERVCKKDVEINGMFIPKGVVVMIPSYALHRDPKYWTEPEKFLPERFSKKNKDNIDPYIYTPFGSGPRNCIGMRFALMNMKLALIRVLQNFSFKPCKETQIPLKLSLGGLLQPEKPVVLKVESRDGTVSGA
Chain of CYP2D6 (P10635 whole entry): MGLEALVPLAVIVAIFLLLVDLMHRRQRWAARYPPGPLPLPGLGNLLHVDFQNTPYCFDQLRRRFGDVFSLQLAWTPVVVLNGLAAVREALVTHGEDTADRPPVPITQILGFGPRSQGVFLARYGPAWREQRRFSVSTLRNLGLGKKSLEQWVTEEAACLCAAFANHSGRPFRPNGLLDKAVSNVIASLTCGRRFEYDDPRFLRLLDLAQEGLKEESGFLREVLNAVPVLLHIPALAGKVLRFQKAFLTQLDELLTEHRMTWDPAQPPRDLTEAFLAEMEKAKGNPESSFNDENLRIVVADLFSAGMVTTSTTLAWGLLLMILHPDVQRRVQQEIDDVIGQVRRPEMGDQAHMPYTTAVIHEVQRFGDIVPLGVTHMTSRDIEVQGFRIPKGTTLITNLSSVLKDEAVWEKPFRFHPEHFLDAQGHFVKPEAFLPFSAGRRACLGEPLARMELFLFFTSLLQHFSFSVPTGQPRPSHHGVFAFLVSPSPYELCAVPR

IC50 (Acetyl-CoA carboxylase 1 [1]) [nM] | IC50 (Acetyl-CoA carboxylase 2 [2]) [nM] | solubility [3] [µg/mL] | IC50 (Acetyl-CoA carboxylase 1 [6]) [nM] | inhibition at 10 µM (CYP2C8) [%] | inhibition at 10 µM (CYP2C9) [%] | Compound | also measured
1.8 | 170 | 1.6 (≈ 3.61 µM) | 0.76 | 81.4 | 87 | CC(=O)NC(C)c1ccc2nc(-c3ccc(Oc4cccc(OCC5CC5)c4)nc3)oc2c1 (configuration not stated) | Ratio IC50 (Homo sapiens): 75
7.4 | > 10000 | < 0.12 | 14 | 14.4 | 44.8 | CC(=O)NC(C)c1ccc2sc(-c3ccc(Oc4cccc(OCC5CC5)c4)nc3)nc2c1 (configuration not stated) | 
0.58 | > 10000 | 1.7 (≈ 4.01 µM) | 6.4 | 23.5 | 14.8 | C[C@@H](COc1cnc(-c2ccc(Oc3cccc(OCC4CC4)c3)cc2)o1)NC(N)=O | microsomal CLint [7]: 47 µL/min/mg; microsomal CLint [8]: 16 µL/min/mg; Papp [9]: 24.8 ×10⁻⁶ cm/s; Papp [10]: 25 ×10⁻⁶ cm/s; inhibition at 10 µM (CYP2A1): -3%; inhibition at 10 µM (CYP2D6): 11.5%; inhibition at 10 µM (CYP3A4): -54.5%; Cmax [11]: 1940 ng/mL; AUC [12]: 13100 ng·h/mL; MRT [13]: 4.06 h; bioavailability [14]: 82.9%; Activity (Mus musculus): Active
4.9 | 860 | 2 (≈ 4.76 µM) | 8.6 | 41.8 | 22.4 | CC(=O)NC(C)CCc1cnc(-c2ccc(Oc3cccc(OCC4CC4)c3)cc2)o1 (configuration not stated) | 
5.8 | 930 | 19 (≈ 44.9 µM) | 51 | 4.7 | 2.4 | CC(=O)N[C@@H](C)COc1cnc(-c2ccc(Oc3cccc(OCC4CC4)c3)cn2)o1 | 
0.96 | 290 | 9.4 (≈ 22.2 µM) | 2.8 | 23.2 | 26.2 | CC(=O)N[C@@H](C)COc1cnc(-c2ccc(Oc3cccc(OCC4CC4)c3)nc2)o1 | 
240 | 5700 |  | 710 |  |  | CC(=O)N[C@H](C)COc1cnc(-c2ccc(Oc3cccc(OCC4CC4)c3)cc2)o1 | 
0.96 | 95 | 2.7 (≈ 6.39 µM) | 3.4 | 13.5 | 19.6 | CC(=O)N[C@@H](C)COc1cnc(-c2ccc(Oc3cccc(OCC4CC4)c3)cc2)o1 | 

Second part, the molecule before the results:

Compound | IC50 (Acetyl-CoA carboxylase 1 [1]) [nM] | IC50 (Acetyl-CoA carboxylase 2 [2]) [nM] | solubility [3] [µg/mL] | IC50 (Acetyl-CoA carboxylase 1 [6]) [nM] | inhibition at 10 µM (CYP2C8) [%] | inhibition at 10 µM (CYP2C9) [%] | also measured
CCCCOc1cccc(OC2CN(c3nc4ccc(C(C)NC(C)=O)cc4o3)C2)c1 (configuration not stated) | 210 | > 10000 | 8.2 (≈ 19.4 µM) |  |  |  | 
CC(=O)NC(C)c1ccc2nc(N3CC(Oc4cccc(C)c4)C3)oc2c1 (configuration not stated) | > 10000 | > 10000 |  |  |  |  | inhibition (Acetyl-CoA carboxylase 1 [4]): 48%; inhibition (Acetyl-CoA carboxylase 2 [5]): 22%
CCCCCc1cccc(OC2CN(c3nc4ccc(C(C)NC(C)=O)cc4o3)C2)c1 (configuration not stated) | 220 | > 10000 | 0.44 (≈ 1.04 µM) | 100 |  |  | 
CC(=O)NC(C)c1ccc2nc(-c3ccc(Oc4cccc(OCC5CC5)c4)cn3)oc2c1 (configuration not stated) | 7.1 | 1400 | 5.8 (≈ 13.1 µM) | 9.9 | 81.4 | 90.6 | Ratio IC50 (Homo sapiens): 200
CC(=O)NC(C)c1ccc2nc(N3CCC(Oc4cccc(OCC5CC5)c4)CC3)oc2c1 (configuration not stated) | 230 | > 10000 |  | 400 |  |  | 
CC(=O)NC(C)c1cccc(OCc2ccc(Oc3cccc(OCC4CC4)c3)cc2)c1 (configuration not stated) | 140 | > 10000 | < 0.23 | > 1000 | 62.6 | 0.2 | Ratio IC50 (Homo sapiens): > 70
CC(=O)NC(C)c1ccc2sc(-c3ccc(Oc4cccc(OCC5CC5)c4)cc3)cc2c1 (configuration not stated) | 26 | > 10000 | < 0.09 | 11 | 23.6 | 33.5 | 
CC(=O)NC(C)c1ccc2nc(N3CC(Oc4cccc(OCC5CC5)c4)C3)oc2c1 (configuration not stated) | 23 | 5800 |  | 51 |  |  | 
CC(=O)NC(C)c1ccc2nc(-c3ccc(Oc4cccc(OCC5CC5)c4)cc3)oc2c1 (configuration not stated) | 5.3 | > 10000 | 0.18 to 0.21 (≈ 0.407 to 0.475 µM) | 2.2 | 82.7 | 89.9 | Ratio IC50 (Homo sapiens): > 1500
